In data set [1] the target is Bcl-2-like protein 1 (Homo sapiens) (UniProt Q07817). Description: Inhibition of Bcl-xL at 200 uM by 1D 1H NMR binding assay.
The test system of another data set is NCI-H460. Description: Cytotoxicity against human H460 cells assessed as cell viability after 72 hrs by ATP-LITE assay. Type of data set: functional, cell-based. The settings on record: NCI-H460, 72 h. In a few lines:
(§1)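 ATP-LITE viability readout. Seeded 24 h before dosing (H460, H1299 at 2000 cells/well; PC3 at 3000 cells/well) in 12F2 or RPMI1640 with 5 mM L-glutamine, 5% FBS and pen/strep. Fresh 5% medium added, then compounds in 0.1% DMSO final. Viability read after 72 h treatment and normalized to DMSO-treated cells.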

Data set [2] in a line: Induction of apoptosis in human RS11846 cells after 1 to 2 days by FITC-annexin V and propidium iodide assay. The format is functional, cell-based.
A short description of data set [3]: Induction of apoptosis in human BP3 cells after 1 to 2 days by FITC-annexin V and propidium iodide assay. The format is functional, cell-based.
Data set [4] in a line: Stability in rat plasma after 1 hr at 37.5 degC. The format is ADME, cell-free. The settings on record: read-out: Stability. In a few lines:
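Compound incubated in rat plasma for 1 h; percentage of parent remaining was reported.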

A short description of data set [5]: Stability in rat liver microsome at 4 uM after 1 hr. The settings on record: liver microsomes, read-out: Stability. The format is ADME. In a few lines:
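Compound incubated for 1 h in rat microsomal preparations; percentage of parent remaining was reported.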

Data set [6] can be described thus: Membrane permeability assessed as drug permeation at 100 uM at pH 7.2 after 8 hrs by PAMPA. The format is ADME. The settings on record: pH 7.2, 8 h.
The nature of data set [7]: Cytotoxicity against human H1299 cells assessed as cell viability after 72 hrs by ATP-LITE assay. The settings on record: NCI-H1299, 72 h. Type of data set: functional, cell-based. In a few lines: as §1
The nature of data set [8]: Cytotoxicity against human PC3-ML cells assessed as cell viability after 72 hrs by ATP-LITE assay. The format is functional, cell-based. In a few lines: as §1

pEC50: −log10 of the molar value. Calls of active or inactive are those of the source. No cut-off for these calls is given here. Where only a bound is given, the exact number is not on record here.

Usually pEC50 stands for the EC50 on a negative log10 scale, so that one unit is a factor of ten.

Sequence of Bcl-2-like protein 1 (Homo sapiens) (Q07817 whole entry): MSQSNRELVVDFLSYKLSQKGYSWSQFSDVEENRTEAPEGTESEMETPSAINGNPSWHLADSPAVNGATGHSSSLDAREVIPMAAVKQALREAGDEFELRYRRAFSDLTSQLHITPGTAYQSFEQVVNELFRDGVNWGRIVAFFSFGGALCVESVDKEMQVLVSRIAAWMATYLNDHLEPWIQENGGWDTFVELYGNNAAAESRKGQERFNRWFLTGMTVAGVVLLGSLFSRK

With `CCC(NC(=O)c1c(O)c(O)cc2c(O)c(-c3c(C)cc4c(C(=O)NC(CC)c5ccccc5)c(O)c(O)cc4c3O)c(C)cc12)c1ccccc1` (stereo not drawn), the outcome in [1] was Active. The results for the negative logarithm of the EC50 (pEC50) (with NCI-H460; in data set [2]) were 5.82 and 5.38, respectively.

As to `Cc1cc2c(C(=O)NCCc3ccc(Cl)cc3)c(O)c(O)cc2c(O)c1-c1c(C)cc2c(C(=O)NCCc3ccc(Cl)cc3)c(O)c(O)cc2c1O`, in [1], the outcome was Active. Further, the negative-log EC50 (pEC50) with NCI-H460 is 5.89; in data set [2], 5.29; in data set [3] it was 6.15.

As to `Cc1cccc(CCNC(=O)c2c(O)c(O)cc3c(O)c(-c4c(C)cc5c(C(=O)NCCc6cccc(C)c6)c(O)c(O)cc5c4O)c(C)cc23)c1`, in data set [1], the outcome was Active. Moreover, the figures for the negative logarithm of the EC50 (pEC50) (with NCI-H460; in data set [2]) were 6.15 and 5.25, respectively.

As for `Cc1cc2c(C(=O)NCC3CC3)c(O)c(O)cc2c(O)c1-c1c(C)cc2c(C(=O)NCC3CC3)c(O)c(O)cc2c1O`, the result in [1] was Active. The negative-log EC50 (pEC50) in data set [2] is less than 5.00.

Turning to `Cc1cc2c(C(=O)NCCc3ccccc3)c(O)c(O)cc2c(O)c1-c1c(C)cc2c(C(=O)NCCc3ccccc3)c(O)c(O)cc2c1O`, the outcome in [1] was Active. Moreover, the remaining at 1 h in data set [4] is 63%. Further, in [5], the remaining at 1 h, 4 µM was 60%. Besides, the logPe in [6] was -6.49 log cm/s.

In the case of `Cc1cc2c(CC(C)C)c(O)c(O)cc2c(O)c1-c1c(C)cc2c(CC(C)C)c(O)c(O)cc2c1O`, the outcome in data set [1] was Active.

Turning to `Cc1cc2c(C(=O)Nc3ccccc3)c(O)c(O)cc2c(O)c1-c1c(C)cc2c(C(=O)Nc3ccccc3)c(O)c(O)cc2c1O`, the result in [1] was Active. The negative-log EC50 (pEC50) is 5.10 in data set [7] and 5.46 in the data set with NCI-H460.

For the compound `Cc1cc(C)c(CNC(=O)c2c(O)c(O)cc3c(O)c(-c4c(C)cc5c(C(=O)NCc6c(C)cc(C)cc6C)c(O)c(O)cc5c4O)c(C)cc23)c(C)c1`, in data set [1], the outcome was Active.

In the case of `Cc1cc2c(C(=O)NC3CCCC3)c(O)c(O)cc2c(O)c1-c1c(C)cc2c(C(=O)NC3CCCC3)c(O)c(O)cc2c1O`, the result in data set [1] was Active. The negative-log EC50 (pEC50) is 5.10 in data set [7], 5.07 in the data set with NCI-H460, 4.91 in data set [8] and 4.86 in [2].

On to `Cc1cc2c(C(=O)Nc3ccc(Oc4ccccc4)cc3)c(O)c(O)cc2c(O)c1-c1c(C)cc2c(C(=O)Nc3ccc(Oc4ccccc4)cc3)c(O)c(O)cc2c1O`, for which the outcome in data set [1] was Active. Besides, the pEC50 in data set [7] is 4.77; in the data set on NCI-H460, 5.00; in data set [8], 5.07; in data set [2], 4.97.

Take `Cc1cc2c(Cc3ccccc3)c(O)c(O)cc2c(O)c1-c1c(C)cc2c(Cc3ccccc3)c(O)c(O)cc2c1O`: the result in [1] was Active. In addition, the pEC50 in [7] was 5.89; in the data set with NCI-H460, 5.92; in data set [8], 5.08; in data set [2], 5.49.

In the case of `Cc1cc2c(CCC(C)C)c(O)c(O)cc2c(O)c1-c1c(C)cc2c(CCC(C)C)c(O)c(O)cc2c1O`, in data set [1], the outcome was Active.

Regarding `Cc1cc2c(C(=O)NC3Cc4ccccc4C3)c(O)c(O)cc2c(O)c1-c1c(C)cc2c(C(=O)NC3Cc4ccccc4C3)c(O)c(O)cc2c1O`, the outcome in data set [1] was Active. Moreover, the pEC50 was 5.15 in data set [7]; 6.03 in the data set with NCI-H460; 5.52 in [8]; 5.39 in data set [2]; 5.96 in [3].

In the case of `Cc1cc2c(C(=O)NCc3ccccc3)c(O)c(O)cc2c(O)c1-c1c(C)cc2c(C(=O)NCc3ccccc3)c(O)c(O)cc2c1O`, the result in data set [1] was Active. For the same compound, the negative logarithm of the EC50 (pEC50) in data set [7] is 5.44; in the data set on NCI-H460, 5.34; in data set [8], 4.86; in data set [2], 5.03.

Values taken from ChEMBL document CHEMBL1158469 (J Med Chem, 2009).
